The results in this text go back to ChEMBL document CHEMBL1142011, “Discovery of an exceptionally potent and selective class of fatty acid amide hydrolase inhibitors enlisting proteome-wide selectivity screening: concurrent optimization of enzyme inhibitor potency and selectivity” (Bioorg Med Chem Lett, 2005).

Experiment [1] deals with T1, Liver carboxylesterase 1 (Homo sapiens, UniProt P23141).
T1 sequence (P23141 whole entry): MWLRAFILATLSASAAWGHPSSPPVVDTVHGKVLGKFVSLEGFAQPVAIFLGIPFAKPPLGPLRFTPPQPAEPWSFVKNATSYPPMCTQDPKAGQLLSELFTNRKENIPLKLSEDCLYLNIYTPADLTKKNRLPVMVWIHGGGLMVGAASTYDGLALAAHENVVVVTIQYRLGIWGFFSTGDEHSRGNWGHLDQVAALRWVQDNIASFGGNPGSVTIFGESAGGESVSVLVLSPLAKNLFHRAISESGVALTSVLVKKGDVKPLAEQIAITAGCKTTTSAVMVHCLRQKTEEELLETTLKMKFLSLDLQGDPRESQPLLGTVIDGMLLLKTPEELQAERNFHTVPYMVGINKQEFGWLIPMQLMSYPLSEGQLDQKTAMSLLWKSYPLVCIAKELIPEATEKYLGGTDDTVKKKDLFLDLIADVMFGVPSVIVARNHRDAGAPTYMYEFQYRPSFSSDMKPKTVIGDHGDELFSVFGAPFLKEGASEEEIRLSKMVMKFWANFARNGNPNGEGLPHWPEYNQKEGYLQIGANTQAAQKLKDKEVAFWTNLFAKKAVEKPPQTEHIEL
The experiment is described as follows: Inhibitory concentration of triacylgylcerol hydrolase using FP-Rh radioligand. In outline: (§1)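 Competitive activity-based profiling of native membrane proteomes (brain, heart) with no purified enzyme or substrate. Proteome was incubated with rhodamine-tagged fluorophosphonate (FP-Rh) across systematically varied inhibitor concentrations under kinetically controlled conditions. Labeled serine hydrolases were resolved by SDS-PAGE and fluorescence-detected. Loss of band labeling gave IC50 for each enzyme.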

A short description of experiment [2]: Concentration of 50% inhibition of KIAA1363 was determined using FP-Rh as radioligand. The method in brief: as §1
Experiment [3] deals with T2, Fatty-acid amide hydrolase 1 (Mus musculus, UniProt O08914).
T2 sequence (O08914 whole entry): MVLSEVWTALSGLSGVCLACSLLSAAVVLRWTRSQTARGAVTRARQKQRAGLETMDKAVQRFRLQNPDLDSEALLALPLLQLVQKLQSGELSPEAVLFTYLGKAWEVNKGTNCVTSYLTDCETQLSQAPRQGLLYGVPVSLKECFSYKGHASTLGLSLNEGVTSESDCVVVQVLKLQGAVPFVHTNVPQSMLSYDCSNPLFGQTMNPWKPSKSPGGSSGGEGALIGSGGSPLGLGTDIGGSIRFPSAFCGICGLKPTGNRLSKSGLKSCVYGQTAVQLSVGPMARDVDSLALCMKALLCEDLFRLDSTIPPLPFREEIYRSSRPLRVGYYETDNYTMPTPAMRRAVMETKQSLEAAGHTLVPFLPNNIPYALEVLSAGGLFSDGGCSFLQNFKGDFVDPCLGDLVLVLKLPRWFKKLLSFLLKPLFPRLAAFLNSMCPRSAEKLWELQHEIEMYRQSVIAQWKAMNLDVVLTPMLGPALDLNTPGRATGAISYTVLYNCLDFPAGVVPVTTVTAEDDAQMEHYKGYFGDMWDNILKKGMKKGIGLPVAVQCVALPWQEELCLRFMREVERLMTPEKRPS
The experiment is described as follows: Inhibitor affinity towards enzymes of class serine hydrolase was determined using biotin or fluorescent as radioligand (FP-biotin or FP-Rh).

Experiment [4] deals with T3, Fatty-acid amide hydrolase 1 (Homo sapiens, UniProt O00519).
T3 sequence (O00519 whole entry): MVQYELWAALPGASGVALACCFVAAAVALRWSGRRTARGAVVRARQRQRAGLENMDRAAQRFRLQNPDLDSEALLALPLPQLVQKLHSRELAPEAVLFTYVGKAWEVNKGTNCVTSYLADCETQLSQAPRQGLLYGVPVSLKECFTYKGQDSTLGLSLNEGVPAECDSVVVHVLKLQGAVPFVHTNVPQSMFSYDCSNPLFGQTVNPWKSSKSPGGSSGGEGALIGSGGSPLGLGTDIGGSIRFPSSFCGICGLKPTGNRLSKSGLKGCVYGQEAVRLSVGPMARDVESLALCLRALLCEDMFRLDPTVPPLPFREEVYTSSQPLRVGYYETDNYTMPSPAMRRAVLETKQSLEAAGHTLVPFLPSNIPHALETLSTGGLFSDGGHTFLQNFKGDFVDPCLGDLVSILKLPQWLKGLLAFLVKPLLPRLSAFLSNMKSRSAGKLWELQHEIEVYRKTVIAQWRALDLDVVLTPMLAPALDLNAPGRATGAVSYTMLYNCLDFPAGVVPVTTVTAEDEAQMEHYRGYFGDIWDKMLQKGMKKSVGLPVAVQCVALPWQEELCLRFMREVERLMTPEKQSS
The experiment is described as follows: Inhibitory concentration of fatty acid amide hydrolase using FP-Rh radioligand. The method in brief: as §1

pIC50, pKi: −log10 of the molar value. Where “and” joins values, the source holds several entries; their conditions need not be identical. Equal values may be shown once. Bounds are passed on as bounds.

On to `O=C(CCCCCCCCc1ccccc1)c1ncc(-c2ccccn2)o1`, for which the results for the pIC50 in experiment [1], in experiment [2] and in experiment [4] were 5.22, < 4.00 and 7.52, respectively. For the same compound, the pKi (in general, the negative decadic logarithm of the Ki, by convention in mol/L) in experiment [3] was 8.11.
In the same order, the values of `O=C(CCCCCCc1ccccc1)c1nnc(-c2ccncc2)o1` are 7.52, < 4.00, 7.70 and 9.00.
Take `O=C(CCCCCCc1ccccc1)C(F)(F)F`: the pIC50 (as a rule, the negative decadic logarithm of the IC50, by convention in mol/L) is 9.00 in experiment [1], 6.70 in experiment [2] and 5.30 in experiment [4]. In experiment [3], this compound showed a pKi of 7.00.
Consider `O=C(CCCCCc1ccccc1)C(F)(F)F`, for which the results for the pIC50 in experiment [1], in experiment [2] and in experiment [4] were 9.30, 6.10 and 5.30, respectively. The pKi in experiment [3] was 6.77.
`O=C(CCCCCc1ccccc1)c1ncc(-c2ccccn2)o1`: the pIC50 in experiment [1] is 6.70; in experiment [2] it was < 4.00; in experiment [4], 7.00. In experiment [3], the negative logarithm of the Ki (pKi) is 7.96.
In the same order, the values of `CCCCCCCC/C=C/CCCCCCCC(=O)C(F)(F)F` are 5.30, 6.00, 5.30 and 7.10.
In the case of `O=C(CCCCCc1ccccc1)c1nc2ccccc2o1`, the results for the pIC50 in experiment [1], in experiment [2] and in experiment [4] were 7.70, < 4.00 and 5.00, respectively. Moreover, the pKi in experiment [3] is 6.66.
With `O=C(CCCCCCc1ccccc1)c1nc2ncccc2o1`, the results for the pIC50 in experiment [1], in experiment [2] and in experiment [4] were 8.52, 4.70 and 9.52, respectively. In experiment [3], this compound showed a pKi of 9.55.
Regarding `CCCCCCCC/C=C\CCCCCCCC(=O)c1ncc(-c2ccccn2)o1`, the figures for the pIC50 in experiment [1], in experiment [2] and in experiment [4] were 4.30, < 4.00 and 6.70, respectively. Also, in experiment [3], the pKi was 7.74.
Consider `O=C(CCCCCCc1ccccc1)c1nnc(-c2ccccn2)o1`, for which the pIC50 in experiment [1] was 6.85; in experiment [2], 4.05; in experiment [4], 9.00.
For the compound `O=C(CCCCCCc1ccccc1)c1ncc(-c2ccccn2)o1`, in experiment [2], the pIC50 is < 4.00.
With `CCCCCCCC/C=C\CCCCCCCC(=O)c1ncc(-c2ccccc2)o1`, the pIC50 in experiment [1] was 4.30; in experiment [2] it was < 4.00; in experiment [4], 5.30. This compound showed a pKi in experiment [3] of 6.49.
With `O=C(CCCCCCCCc1ccccc1)c1nnc(-c2ccccn2)o1`, the pIC50 in experiment [1] is 6.30; in experiment [2], 5.52; in experiment [4], 9.10. The pKi in experiment [3] is 9.07 and 9.08.
Compound `O=C(CCCCCCc1ccccc1)c1nnc(-c2ccccc2)o1` showed a negative-log Ki (pKi) in experiment [3] of 8.70.
In experiment [3], `O=C(CCCCCc1ccccc1)c1nnc(-c2cccnc2)o1` gave a pKi of 9.07. Compared with the last compound, the pKi is 0.37 log units higher.
On to `CCCCCCCC/C=C\CCCCCCCC(=O)c1nnc(-c2ccccn2)o1`, for which the pIC50 is 4.70 in experiment [1], < 4.00 in experiment [2] and 8.40 in experiment [4]. This compound also gave a pKi in experiment [3] of 8.52.
Regarding `CCCCCCCC/C=C\CCCCCCCC(=O)c1nnc(-c2ccccc2)o1`, the values for the pIC50 in experiment [1], in experiment [2] and in experiment [4] were 4.70, < 4.00 and 6.70, respectively. This compound showed a pKi in experiment [3] of 7.80.
Consider `CCCCCCCC/C=C\CCCCCCCC(=O)c1nc2ncccc2o1`, for which the results for the pIC50 in experiment [1], in experiment [2] and in experiment [4] were 6.00, 4.22 and 7.40, respectively. This compound had a pKi in experiment [3] of 8.64.
In the same order, the values of `O=C(CCCCCc1ccccc1)c1nc2ncccc2o1` are 9.00, 5.00, 9.00 and 9.70.
In the same order, the values of `O=C(CCCCCCCCc1ccccc1)c1nc2ncccc2o1` are 8.30, 5.00, 10.00 and 9.28.
Take `CCCCCCCCCC(=O)C(F)(F)F`: the results for the pIC50 in experiment [1], in experiment [2] and in experiment [4] were 8.00, 6.40 and 5.00, respectively. In experiment [3], the pKi is 6.89.
Take `CCCCCCCCCCCCCCCCCC(=O)C(F)(F)F`: the pIC50 in experiment [1] was 5.34; in experiment [2] it was 5.18; in experiment [4], 5.19. The pKi in experiment [3] was 6.62.
In the case of `O=C(CCCCCc1ccccc1)c1nnc(-c2ccccn2)o1`, the figures for the pIC50 in experiment [1], in experiment [2] and in experiment [4] were 7.52, 4.30 and 8.40, respectively.
Take `CCCCCCCC/C=C\CCCCCCCC(=O)c1nnco1`: the pKi in experiment [3] was 7.05.
As for `O=C(CCCCCCCc1ccccc1)c1ncc(-c2ccccn2)o1`, the pIC50 is 6.00 in experiment [1], < 4.00 in experiment [2] and 8.10 in experiment [4]. In experiment [3], the pKi is 8.12.
In the case of `CCCCCCCCCCCC(=O)C(F)(F)F`, the pIC50 in experiment [1] was 7.15; in experiment [2] it was 6.30; in experiment [4], 5.00. This compound had a pKi in experiment [3] of 6.85.
As to `O=C(CCCCCCCc1ccccc1)c1nc2ncccc2o1`, the pIC50 in experiment [1] is 8.30; in experiment [2], 4.70; in experiment [4], 9.52. In addition, in experiment [3], the pKi was 9.41.
With `O=C(CCCCCCCc1ccccc1)c1nnc(-c2ccco2)o1`, the pKi in experiment [3] is 9.54.
Take `O=C(CCCCCCCc1ccccc1)c1nnc(-c2ccccn2)o1`: the pIC50 in experiment [1] is 6.70; in experiment [2], 4.22; in experiment [4], 9.22.
In the case of `O=C(CCCCCCCc1ccccc1)C(F)(F)F`, the pIC50 in experiment [1] was 8.30; in experiment [2], 6.70; in experiment [4] it was 5.70. The pKi in experiment [3] is 7.60.
As for `O=C(CCCCCCc1ccccc1)c1nnc(-c2ccco2)o1`, the pKi in experiment [3] was 9.25.
As to `CCCCCCCC/C=C\CCCCCCCC(=O)c1nc2ccccc2o1`, the pIC50 in experiment [1] was 5.00; in experiment [2], < 4.00; in experiment [4], 5.00. In experiment [3], this compound gave a pKi of 6.43.
On to `O=C(CCCCCCc1ccccc1)c1nnc(-c2cccnc2)o1`, for which the pIC50 in experiment [1] is 7.00; in experiment [2], < 4.00; in experiment [4], 7.70. Besides, the pKi in experiment [3] was 9.00.
Consider `CCCCCCCC(=O)C(F)(F)F`, for which the pIC50 in experiment [1] is 8.70; in experiment [2], 5.82; in experiment [4], 4.52. The compound also showed a pKi in experiment [3] of 5.92.
`CCCCCCCC/C=C\CCCCCCCC(=O)c1ncco1`: the pIC50 in experiment [1] was 5.05; in experiment [2] it was < 4.00; in experiment [4], 5.70. The same compound gave a pKi in experiment [3] of 7.00.
